Consider 6 compounds from ChEMBL document CHEMBL1147330, “Cytotoxic and antimalarial bisbenzylisoquinoline alkaloids from Cyclea barbata” (1993).

What all share (assay type): functional
Assay [1] in a line: Cytotoxicity against human multidrug-sensitive KB3 cells. Particulars: read-out: ED50 (the source's name).
A short description of assay [2]: Cytotoxicity against human multidrug-resistant KBV1 cells. Particulars: KB-V1, read-out: ED50 (the source's name).
In assay [3] the test system is Plasmodium falciparum. In words: Antimalarial activity against chloroquine-resistant Plasmodium falciparum W2 infected type A+ human erythrocytes by [3H]hypoxanthine uptake. Particulars: read-out: ED50 (the source's name). Put shortly: (§1)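 P. falciparum (chloroquine-sensitive D-6, chloroquine-resistant W-2) in type A+ human erythrocytes, 6% hematocrit, RPMI-1640 with 32 mM NaHCO3, 25 mM HEPES, 10% heat-inactivated A+ human plasma; 5% O2/5% CO2/90% N2, 37°. Test compounds in duplicate at 125,000–3 ng/ml; quinine control 250–0.3 ng/ml. ED50 = 50% inhibition of parasite [3H]hypoxanthine incorporation vs zero-drug controls, by non-linear regression.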

The next assay has as its system P388. The assay is described as follows: Cytotoxicity against mouse P388 cells. Particulars: read-out: ED50 (the source's name).
In assay [4] the test system is Plasmodium falciparum. The assay is described as follows: Antimalarial activity against chloroquine-sensitive Plasmodium falciparum D6 infected type A+ human erythrocytes by [3H]hypoxanthine uptake. Particulars: read-out: ED50 (the source's name). In outline:
as §1

Values after ≈ are worked out from the molar mass of the structure shown.

On to `COc1ccc2cc1Oc1ccc(cc1)C[C@H]1c3cc(c(OC)cc3CCN1C)Oc1c(O)c(OC)cc3c1[C@@H](C2)N(C)CC3`, for which the EC50 worked out at 3.4 µg/mL (≈ 5.59 µM) in assay [1]; 11 µg/mL (≈ 18.1 µM) in assay [2]; 0.078 µg/mL (≈ 0.128 µM) in the assay with Plasmodium falciparum [3]; 0.36 µg/mL (≈ 0.591 µM) with P388; 0.0651 µg/mL (≈ 0.107 µM) in the assay on Plasmodium falciparum [4].

For `COc1ccc2cc1Oc1ccc(cc1)C[C@H]1c3c(cc(OC)c(O)c3Oc3cc4c(cc3OC)CCN(C)[C@H]4C2)CCN1C`, the EC50 was 2.2 µg/mL (≈ 3.61 µM) in assay [1]; 4.4 µg/mL (≈ 7.23 µM) in assay [2]; 0.0406 µg/mL (≈ 0.0667 µM) in the assay on Plasmodium falciparum [3]; 0.57 µg/mL (≈ 0.936 µM) in the assay on P388; 0.029 µg/mL (≈ 0.0476 µM) in the assay with Plasmodium falciparum [4].

With `COc1ccc2cc1Oc1ccc(cc1)C[C@@H]1c3cc(c(OC)cc3CCN1C)Oc1c(O)c(OC)cc3c1[C@@H](C2)N(C)CC3`, the EC50 came to 9.8 µg/mL (≈ 16.1 µM) in assay [1]; 11 µg/mL (≈ 18.1 µM) in assay [2]; 0.164 µg/mL (≈ 0.269 µM) in the assay on Plasmodium falciparum [3]; 0.25 µg/mL (≈ 0.411 µM) with P388; 0.0527 µg/mL (≈ 0.0866 µM) with Plasmodium falciparum [4].

Regarding `COc1ccc2cc1Oc1ccc(cc1)C[C@H]1c3cc(c(OC)cc3CCN1C)Oc1c(OC)c(OC)cc3c1[C@H](C2)N(C)CC3` [FANCHININ], the EC50 in assay [1] was determined as 2.1 µg/mL (≈ 3.37 µM); in assay [2], 3.7 µg/mL (≈ 5.94 µM); with Plasmodium falciparum [3], 0.16 µg/mL (≈ 0.257 µM); with P388, 0.4 µg/mL (≈ 0.642 µM); in the assay on Plasmodium falciparum [4], 0.179 µg/mL (≈ 0.287 µM).

Regarding `COc1ccc2cc1Oc1ccc(cc1)C[C@H]1c3c(cc(OC)c(O)c3Oc3cc4c(cc3OC)CCN(C)[C@@H]4C2)CCN1C` [HOMOAROMOLINE], the EC50 in assay [1] is 3.6 µg/mL (≈ 5.91 µM); in assay [2] it was 15 µg/mL (≈ 24.6 µM); with Plasmodium falciparum [3] it was 0.451 µg/mL (≈ 0.741 µM); in the assay with P388, 0.31 µg/mL (≈ 0.509 µM); with Plasmodium falciparum [4] it was 0.232 µg/mL (≈ 0.381 µM).

Take `C=C[C@H]1CN2CC[C@H]1C[C@H]2[C@H](O)c1ccnc2ccc(OC)cc12` [QUININE]: the EC50 in assay [1] was > 20 µg/mL; in assay [2] it was > 20 µg/mL; in the assay with Plasmodium falciparum [3], 0.0308 µg/mL (≈ 0.0949 µM); with P388, > 5 µg/mL; in the assay on Plasmodium falciparum [4], 0.0076 µg/mL (≈ 0.0234 µM).
